# Measured values taken from PMC10499740 (Advances in Therapy, 2023).
# Test: Plasma triptorelin concentration
# Type: in vivo, Chinese children
# Conditions: human, im, 15 mg, SD
# How it was run: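 Children with CPP (age-limited, ≥20 kg) received 15 mg of the test compound's pamoate salt (delivering 11.25 mg) by intramuscular injection into the upper outer buttock on day 1 and months 3, 6 and 9. Sparse plasma sampling was done pre-dose, 4 h post-injection on day 1, at month 3 (pre-dose) and at month 6. Concentrations were measured by validated LC-MS/MS and reported as means.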
smiles,measurement,value
CC(C)C[C@H](NC(=O)[C@@H](Cc1c[nH]c2ccccc12)NC(=O)[C@H](Cc1ccc(O)cc1)NC(=O)[C@H](CO)NC(=O)[C@H](Cc1c[nH]c2ccccc12)NC(=O)[C@H](Cc1c[nH]cn1)NC(=O)[C@@H]1CCC(=O)N1)C(=O)N[C@@H](CCCNC(=N)N)C(=O)N1CCC[C@H]1C(=O)NCC(N)=O [triptorelin],level at 4 h,47.6 ± 23.9 ng/mL
